Experimental data collected from several papers.
Each line is one published result; the experiments were not run side by side.
Target: Tyrosine-protein kinase ITK/TSK (ITK, Homo sapiens, UniProt Q08881)
Residues used in one study (Q08881 1-620): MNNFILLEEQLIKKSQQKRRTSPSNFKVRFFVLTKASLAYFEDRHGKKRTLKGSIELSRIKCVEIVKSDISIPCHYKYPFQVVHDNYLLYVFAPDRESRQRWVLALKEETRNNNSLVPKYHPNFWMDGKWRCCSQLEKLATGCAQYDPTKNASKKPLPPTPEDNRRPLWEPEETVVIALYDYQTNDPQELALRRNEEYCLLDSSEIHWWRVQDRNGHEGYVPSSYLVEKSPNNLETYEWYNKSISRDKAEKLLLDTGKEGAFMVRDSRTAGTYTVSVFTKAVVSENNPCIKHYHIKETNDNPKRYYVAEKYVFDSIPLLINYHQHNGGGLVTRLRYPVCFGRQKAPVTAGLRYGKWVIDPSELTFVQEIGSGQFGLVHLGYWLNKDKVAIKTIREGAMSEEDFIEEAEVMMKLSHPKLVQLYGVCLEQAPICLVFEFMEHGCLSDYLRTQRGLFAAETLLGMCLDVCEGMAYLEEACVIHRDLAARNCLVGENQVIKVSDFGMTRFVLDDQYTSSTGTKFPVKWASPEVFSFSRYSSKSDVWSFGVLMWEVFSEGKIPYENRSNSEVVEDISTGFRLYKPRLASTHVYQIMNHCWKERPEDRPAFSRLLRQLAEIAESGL

The remaining binding of `O=C(NC[C@@H]1[C@H]2CN(C(=O)OCc3cc(C(F)(F)F)cc(C(F)(F)F)c3)C[C@@H]12)c1ccc2[nH]nnc2c1` is reported as 100% (cell-free assay, competition with immobilised ligand; 1 µM).
With `CCCS(=O)(=O)Nc1ccc(F)c(C(=O)c2c[nH]c3ncc(-c4ccc(Cl)cc4)cc23)c1F` the inhibition was < 10% (enzyme activity, inhibitor; 1 µM).
The remaining binding of `CO[C@@H](C)c1c(Nc2ccc([C@H](N(C)C(=O)C3CCS(=O)(=O)CC3)C(F)(F)F)cc2)cnc2cc(Cl)nn12` is reported as 88% (cell-free assay, competition with immobilised ligand; 1 µM).
For `O=C1NC(=O)c2cc(Nc3ccc(F)cc3)c(Nc3ccc(F)cc3)cc21`, the remaining signal was 87.3% (cell-free assay; 0.5 µM).
`CN(C)C1CCN(CC#Cc2nn(C3CCCC3)c3nc(NCc4ccccc4)ncc23)C1` (stereo not shown) has an inhibition of 15% (enzyme activity, inhibitor, FRET; 10 µM).
`Cc1ccc(C(=O)Nc2ccc(CN3CCN(C)CC3)c(C(F)(F)F)c2)cc1C#Cc1cnc2cccnn12` has a remaining activity of 82% (enzyme activity; 23.5 nM).
The remaining activity of `COc1ccc(C(=O)Nc2sc3c(c2C(N)=O)CCCC3)cc1OC` is reported as 99.6% (enzyme activity, inhibitor; 0.5 µM).
`CCC(=O)N[C@H]1CC[C@@H](C(=O)N(C)c2ccc(-c3nc4ccccc4o3)cc2)C1` gave a remaining binding of 100% (cell-free assay, competition with immobilised ligand; 1 µM).
With `CC(C)(C)c1nc2c(s1)c1nc(N)ncc1c1ccc(NS(=O)(=O)c3c(F)cccc3F)c(F)c12` the remaining activity was 94% (enzyme activity, inhibitor, radiometric; 1 µM).
The remaining activity of `O=C(Nc1cnn(-c2csc(C(=O)NC3COC3)c2)c1)Nc1c(F)cccc1Cl` is reported as 92.8% (enzyme activity, inhibitor; 5 µM).
With `N#CCCc1ccc2c(c1)-c1[nH]c3ccc([N+](=O)[O-])cc3c1CC(=O)N2` the remaining signal was 99.9% (cell-free assay; 0.5 µM).
`Cc1ccc(NC(=O)c2ccc(C)c(C(F)(F)F)c2)cc1C#Cc1nn(C2CCC(O)CC2)c2ncnc(N)c12` (stereo not shown) gave a remaining signal of 102% (cell-free assay; 10 µM).
The remaining binding of `CC1=C(C#N)[C@@H](c2ccc3[nH]nc(C)c3c2)C(C#N)=C(c2ccc(Cl)cc2)N1` is reported as 97.2% (cell-free assay, competition with immobilised ligand; 1 µM).
`COc1cc2ncnc(Nc3ccc(Oc4ccccc4)c(C)c3C)c2cc1OC` gave an inhibition of 7% (enzyme activity, inhibitor; 1 µM).
`CNC(=O)c1cc(Oc2ccc(NC(=O)Nc3ccc(Cl)c(C(F)(F)F)c3)cc2)ccn1` has an inhibition of 32% (enzyme activity, inhibitor; 10 µM).
`CC/C(=N\NC(=O)NCc1cccc(O)c1)c1ccc(O)c(C)c1O` has an inhibition of 3.3% (enzyme activity, inhibitor; 0.1 µM).
The remaining binding of `CC(C)CC(=O)N1CCc2nc(-c3ccc(Br)cc3)nc(N(C)Cc3ccccc3)c2C1` is reported as 100% (cell-free assay, competition with immobilised ligand; 0.1 µM).
With `Cc1sc(C(=O)NC2COC2)cc1-n1cc(NC(=O)Nc2c(F)cccc2Cl)cn1` the remaining activity was 94.4% (enzyme activity, inhibitor; 10 µM).
`COc1cc2c(N3CCN(C(=O)Nc4ccc(OC(C)C)cc4)CC3)ncnc2cc1OCCCN1CCCCC1` has a remaining signal of 99% (cell-free assay; 0.5 µM).
`CC(C)(O)[C@H]1CC[C@H](Nc2ccc3ncc(-c4cccc(C(F)(F)F)c4)n3n2)CC1` gave a remaining activity of 88.8% (enzyme activity, inhibitor; 1 µM).
With `c1nc2c(Nc3ccc4c(c3)OCCO4)nc(Nc3ccc4c(c3)OCCO4)nc2[nH]1` the activity vs control was 5.1% (enzyme activity, inhibitor; 10 µM).
`O=S(=O)(NC1CCC(c2cc(F)ccc2F)(S(=O)(=O)c2ccc(Cl)cc2)CC1)C(F)(F)F` (stereo not shown) gave a remaining binding of 97% (cell-free assay, competition with immobilised ligand; 1 µM).
`O=C1Nc2ccc(Cl)cc2C1=Cc1cc(Cl)c(O)c(Cl)c1` gave a remaining signal of 91.8% (cell-free assay; 0.5 µM).
`CC(=O)N1CCC(c2ccc(C(=O)NC(=N)N)cc2C(F)(F)F)CC1` has a remaining binding of 100% (cell-free assay, competition with immobilised ligand; 1 µM).
The remaining signal of `Cc1ccc(Nc2nccc(N(C)c3ccc4c(C)n(C)nc4c3)n2)cc1S(N)(=O)=O` is reported as 115% (cell-free assay; 0.5 µM).
The inhibition of `CCN(CC)CCNC(=O)c1c(C)[nH]c(/C=C2\C(=O)Nc3ccc(F)cc32)c1C` is reported as 93% (enzyme activity, inhibitor; 10 µM).
With `COc1cccc(CNC(=O)c2nc3scc(COCc4ccc(C(=O)O)cc4)c3c(=O)[nH]2)c1` the remaining binding was 86.8% (cell-free assay, competition with immobilised ligand; 1 µM).
`COc1cc(Cl)c(C(=O)N[C@@H](CN[C@H]2CC[C@@H](N)CC2)Cc2ccc(C#N)cc2)cc1-c1ccc(CN[C@H](C)c2ccc(C)cc2)o1` has a remaining activity of 104% (enzyme activity, inhibitor; 1 µM).
